Measurements: ChEMBL document CHEMBL3352038, “Discovery of cytotoxic dolastatin 10 analogues with N-terminal modifications” (J Med Chem, 2014)
Non-standard residues stand in square brackets, D forms with d. Residues, ends and D or L forms follow the SMILES beside them. *: point of attachment. Dolaproine = CO[C@@H]([C@@H]1CCCN1)[C@@H](C)C(=O)O; Dil = CC[C@H](C)[C@H](NC)[C@@H](CC(=O)O)OC; Doe = c1ccc(C[C@H](N*)c2nccs2)cc1; X1 = C[C@@H](N*)[C@@H](O)c1ccccc1; NMeV = CN[C@H](C(=O)O)C(C)C; NMeA = CN[C@@H](C)C(=O)O; NMeAib = CNC(C)(C)C(=O)O; Ac5c = NC1(C(=O)O)CCCC1; Ac3c = NC1(C(=O)O)CC1; Aib = CC(C)(N)C(=O)O; Sar = CNCC(=O)O

Experiments:
MDA-MB-361 = assay: Cytotoxicity against human MDA-MB-361 cells assessed as cell viability incubated fore 4 days by MTS assay; format: functional; settings: MDA-MB-361, 96 h
Outline: (§1)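 Cells seeded at low density in 96-well plates, dosed next day with 3-fold serial dilutions at 10 concentrations in duplicate. Incubated 4 days at 37C/5% CO2. Viability read by MTS reagent (1.5 h), absorbance at 490 nm. Four-parameter logistic fit. Reported as arithmetic mean GI50 (nM) with standard deviation over n individual runs, each run a duplicate readout.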

NCI-N87 = assay: Cytotoxicity against human NCI-N87 cells assessed as cell viability incubated fore 4 days by MTS assay; format: functional; settings: NCI-N87, 96 h; outline: as §1
BT-474 = assay: Cytotoxicity against human BT474 cells assessed as cell viability incubated fore 4 days by MTS assay; format: functional; settings: BT-474, 96 h; outline: as §1
[1] = Drug metabolism in monkey liver S9 fraction assessed as formation of amide hydrolysis products; format: ADME, subcellular, Macaca mulatta; settings: rhesus monkey
[2] = Drug metabolism in rat liver S9 fraction assessed as formation of amide hydrolysis products; format: ADME, subcellular
[3] = Drug recovery in Han Wistar rat bile at 36 ug/kg, iv bolus dose; format: ADME, organism-based; settings: 0.036 mg/kg, read-out: Drug recovery
[4] = Drug metabolism in human liver S9 fraction assessed as formation of amide hydrolysis products; format: ADME, subcellular
[5] = Volume of distribution at steady state in Han Wistar rat at 20 ug/kg, iv by LC-MS/MS analysis; format: ADME, organism-based; settings: in vivo, 0.02 mg/kg, read-out: Vdss
Outline: (§2)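 Male Wistar Han rats (n = 3), single IV dose of 20 µg/kg. Plasma levels by LC-MS/MS. Cmax, Tmax, AUCt (zero to last measurable concentration), systemic serum clearance, Vss and terminal t1/2 given as mean ± spread.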

Cytochrome P450 3A4 = Cytochrome P450 3A4 (Homo sapiens, UniProt P08684); assay: Drug metabolism assessed as human recombinant CYP3A4-mediated hydroxylation occurring on N-terminus; format: ADME; settings: recombinant enzyme
Hepatocyte = assay: Apparent intrinsic clearance in human liver hepatocytes at 1 uM; format: ADME, cell-based
Outline: (§3)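 Apparent intrinsic clearance measured at 1 μM substrate in human liver microsomes (μl/min/mg) and in human hepatocytes (μl/min/million cells).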

[6] = Half life in Han Wistar rat at 20 ug/kg, iv by LC-MS/MS analysis; format: ADME, organism-based; settings: in vivo, 0.02 mg/kg; outline: as §2
[7] = Drug recovery in Han Wistar rat urine at 36 ug/kg, iv bolus dose; format: ADME, organism-based; settings: 0.036 mg/kg, read-out: Drug recovery
Outline: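 Single IV bolus of 36 µg/kg. Fraction of dose recovered in urine (Wistar Han rats, n = 3) and in bile (Sprague-Dawley rats, n = 3).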

[8] = Apparent intrinsic clearance in human liver microsomes at 1 uM; format: ADME; settings: read-out: CLH(app); outline: as §3
[9] = Drug metabolism in rat liver S9 fraction assessed as formation of NADPH-dependent oxidative metabolites; format: ADME, subcellular
[10] = Fraction unbound in monkey plasma at 0.1 uM; format: ADME, cell-free, Macaca mulatta; settings: rhesus monkey
Outline: (§4)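 Plasma protein binding measured at 0.1 uM in monkey, rat and human plasma. Reported as fraction unbound.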

[11] = Drug metabolism in human liver S9 fraction assessed as formation of glucuronide conjugates; format: ADME, subcellular
[12] = Drug metabolism in rat liver S9 fraction assessed as formation of glucuronide conjugates; format: ADME, subcellular
[13] = Fraction unbound in human plasma at 0.1 uM; format: ADME, cell-free; outline: as §4
[14] = Drug metabolism in monkey liver S9 fraction assessed as formation of glucuronide conjugates; format: ADME, subcellular, Macaca mulatta; settings: rhesus monkey
[15] = Drug metabolism in monkey liver S9 fraction assessed as formation of NADPH-dependent oxidative metabolites; format: ADME, subcellular, Macaca mulatta; settings: rhesus monkey
[16] = AUCt in Han Wistar rat at 20 ug/kg, iv by LC-MS/MS analysis; format: ADME, organism-based; settings: plasma, 0.02 mg/kg
Outline: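 Male Wistar Han rats (n = 3) received a single IV dose of 20 µg/kg. Serum/plasma concentrations were measured by LC-MS/MS. AUCt was taken from time zero to the last measurable concentration. Values are reported as mean ±.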

[17] = Fraction unbound in rat plasma at 0.1 uM; format: ADME, cell-free; outline: as §4
[18] = Drug metabolism in human liver S9 fraction assessed as formation of NADPH-dependent oxidative metabolites; format: ADME, subcellular
[19] = Cmax in Han Wistar rat at 20 ug/kg, iv by LC-MS/MS analysis; format: ADME, organism-based; set-up: dose 20 ug/kg, route intravenous; settings: in vivo, 0.02 mg/kg; outline: as §2
[20] = Tmax in Han Wistar rat at 20 ug/kg, iv by LC-MS/MS analysis; format: ADME, organism-based; settings: in vivo, 0.02 mg/kg; outline: as §2
[21] = Clearance in Han Wistar rat at 20 ug/kg, iv by LC-MS/MS analysis; format: ADME, organism-based; settings: in vivo, 0.02 mg/kg; outline: as §2

Sequence of Cytochrome P450 3A4 (P08684 whole entry): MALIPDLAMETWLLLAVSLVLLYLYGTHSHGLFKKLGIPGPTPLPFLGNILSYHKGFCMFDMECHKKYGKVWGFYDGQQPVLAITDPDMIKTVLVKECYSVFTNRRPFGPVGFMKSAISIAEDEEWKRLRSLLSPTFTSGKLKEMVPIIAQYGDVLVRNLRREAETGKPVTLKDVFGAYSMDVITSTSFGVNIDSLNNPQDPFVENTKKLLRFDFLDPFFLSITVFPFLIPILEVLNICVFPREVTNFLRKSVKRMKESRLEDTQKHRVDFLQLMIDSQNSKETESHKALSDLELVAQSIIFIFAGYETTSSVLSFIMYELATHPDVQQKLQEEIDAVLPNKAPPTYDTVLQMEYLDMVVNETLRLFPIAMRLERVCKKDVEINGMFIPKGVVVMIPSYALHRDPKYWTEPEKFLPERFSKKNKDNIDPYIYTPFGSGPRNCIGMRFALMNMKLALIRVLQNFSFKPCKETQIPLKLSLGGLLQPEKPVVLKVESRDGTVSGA

CC[C@H](C)[C@@H]([C@@H](CC(=O)N1CCC[C@H]1[C@H](OC)[C@@H](C)C(=O)N[C@@H](Cc1ccccc1)c1nccs1)OC)N(C)C(=O)[C@@H](NC(=O)[C@@H](N)C(C)C)C(C)C (H-VV[Dil][Dolaproine]-Doe)
GI50 (MDA-MB-361): 9 nM
GI50 (NCI-N87): 10 nM
GI50 (BT-474): 5.3 nM

CC[C@H](C)[C@@H]([C@@H](CC(=O)N1CCC[C@H]1[C@H](OC)[C@@H](C)C(=O)N[C@@H](Cc1ccccc1)c1nccs1)OC)N(C)C(=O)[C@@H](NC(=O)C1(N)CC1)C(C)C (H-[Ac3c]V[Dil][Dolaproine]-Doe)
GI50 (MDA-MB-361): 5.6 nM
GI50 (NCI-N87): 6.4 nM
GI50 (BT-474): 2.9 nM

CC[C@H](C)[C@@H]([C@@H](CC(=O)N1CCC[C@H]1[C@H](OC)[C@@H](C)C(=O)N[C@@H](Cc1ccccc1)c1nccs1)OC)N(C)C(=O)[C@@H](NC(=O)C1(N)CCCC1)C(C)C (H-[Ac5c]V[Dil][Dolaproine]-Doe)
GI50 (MDA-MB-361): 0.35 nM
GI50 (NCI-N87): 0.33 nM
GI50 (BT-474): 0.28 nM

CC[C@H](C)[C@@H]([C@@H](CC(=O)N1CCC[C@H]1[C@H](OC)[C@@H](C)C(=O)N[C@@H](Cc1ccccc1)c1nccs1)OC)N(C)C(=O)[C@@H](NC(=O)C(C)(C)N)C(C)C (H-[Aib]V[Dil][Dolaproine]-Doe)
Drug metabolism [1]: metabolite_notdetected
Drug metabolism [2]: metabolite_notdetected
dose excreted [3]: 4%
Drug metabolism [4]: metabolite_notdetected
Vd [5]: 14.7 L/kg
Drug metabolism (Cytochrome P450 3A4): metabolite_detected
CLH(app) (Hepatocyte): 21 µL/min/mg
half-life [6]: 351 min
dose excreted [7]: 8%
microsomal CLint at 1 µM [8]: 84 µL/min/mg
GI50 (MDA-MB-361): 0.19 nM
Drug metabolism [9]: metabolite_detected
fraction unbound at 0.1 µM [10]: 0.24
Drug metabolism [11]: metabolite_notdetected
Drug metabolism [12]: metabolite_notdetected
fraction unbound at 0.1 µM [13]: 0.07
Drug metabolism [14]: metabolite_notdetected
GI50 (NCI-N87): 0.27 nM
Drug metabolism [15]: metabolite_detected
AUC(0-t) [16]: 4.51 ng·h/mL
fraction unbound at 0.1 µM [17]: 0.1
Drug metabolism [18]: metabolite_detected
Cmax [19]: 19.4 ng/mL
GI50 (BT-474): 0.26 nM
Tmax [20]: 8.4 min
clearance [21]: 70 mL/min/kg

CC[C@H](C)[C@@H]([C@@H](CC(=O)N1CCC[C@H]1[C@H](OC)[C@@H](C)C(=O)N[C@@H](Cc1ccccc1)c1nccs1)OC)N(C)C(=O)[C@@H](NC(=O)[C@H](C)NC)C(C)C (H-[NMeA]V[Dil][Dolaproine]-Doe)
GI50 (MDA-MB-361): 0.25 nM
GI50 (NCI-N87): 0.42 nM
GI50 (BT-474): 0.23 nM

CC[C@H](C)[C@@H]([C@@H](CC(=O)N1CCC[C@H]1[C@H](OC)[C@@H](C)C(=O)N[C@@H](Cc1ccccc1)c1nccs1)OC)N(C)C(=O)[C@@H](NC(=O)C(C)(C)NC)C(C)C (H-[NMeAib]V[Dil][Dolaproine]-Doe)
GI50 (MDA-MB-361): 0.076 nM
GI50 (NCI-N87): 0.12 nM
GI50 (BT-474): 0.045 nM

CC[C@H](C)[C@@H]([C@@H](CC(=O)N1CCC[C@H]1[C@H](OC)[C@@H](C)C(=O)N[C@@H](Cc1ccccc1)c1nccs1)OC)N(C)C(=O)[C@@H](NC(=O)[C@@H](NC)C(C)C)C(C)C (H-[NMeV]V[Dil][Dolaproine]-Doe)
CLH(app) (Hepatocyte): 11 µL/min/mg
microsomal CLint at 1 µM [8]: 48 µL/min/mg
GI50 (MDA-MB-361): 0.09 nM
GI50 (NCI-N87): 0.3 nM
GI50 (BT-474): 0.12 nM

CC[C@H](C)[C@@H]([C@@H](CC(=O)N1CCC[C@H]1[C@H](OC)[C@@H](C)C(=O)N[C@H](C)[C@@H](O)c1ccccc1)OC)N(C)C(=O)[C@@H](NC(=O)[C@@H](NC)C(C)C)C(C)C (H-[NMeV]V[Dil][Dolaproine]-X1)
CLH(app) (Hepatocyte): 3 µL/min/mg
microsomal CLint at 1 µM [8]: 24 µL/min/mg
GI50 (MDA-MB-361): 0.49 nM
GI50 (NCI-N87): 0.54 nM
GI50 (BT-474): 0.22 nM

CC[C@H](C)[C@@H]([C@@H](CC(=O)N1CCC[C@H]1[C@H](OC)[C@@H](C)C(=O)N[C@@H](Cc1ccccc1)c1nccs1)OC)N(C)C(=O)[C@@H](NC(=O)CNC)C(C)C (H-[Sar]V[Dil][Dolaproine]-Doe)
GI50 (MDA-MB-361): 0.69 nM
GI50 (NCI-N87): 1.2 nM
GI50 (BT-474): 0.49 nM
